The values that follow come from ChEMBL document CHEMBL2311343, “Investigations into the synthesis, radiofluorination and conjugation of a new [¹⁸F]fluorocyclobutyl prosthetic group and its in vitro stability using a tyrosine model system” (Bioorg Med Chem, 2013).

Series [1] can be described thus: Metabolic stability in Han Wistar rat hepatocytes at 1 uM after 16 mins. It is filed as ADME, cell-based, Hepatocyte. The following applies: read-out: Stability. In short, it runs like this: (§1)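 Hepatocytes isolated from Han Wistar rat liver by two-step perfusion and Percoll purification; viability by trypan blue. Incubated at 0.5×10^6 viable cells/mL in Williams' medium E + 5% FCS with 1 µM compound, shaken continuously. Aliquots taken at 2–60 min and quenched with cold methanol, frozen overnight, centrifuged. Supernatant analysed by LC-MS/MS.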

Series [2] is described as follows: Metabolic stability in Han Wistar rat hepatocytes at 1 uM after 30 mins. It is filed as ADME, cell-based, Hepatocyte. Conditions: read-out: Stability; call rule not given here. In outline: as §1
A short description of series [3]: Metabolic stability in Han Wistar rat hepatocytes at 1 uM after 60 mins. In kind it is ADME, cell-based, Hepatocyte. Conditions: read-out: Stability. In outline:
as §1

Series [4] can be described thus: Metabolic stability in Han Wistar rat hepatocytes at 1 uM after 45 mins. The following applies: read-out: Stability. In kind it is ADME, cell-based, Hepatocyte. In outline: as §1
Series [5] is described as follows: Metabolic stability in Han Wistar rat hepatocytes at 1 uM after 2 mins. In kind it is ADME, cell-based, Hepatocyte. The following applies: read-out: Stability. In short, it runs like this:
as §1

Series [6] can be described thus: Metabolic stability in Han Wistar rat hepatocytes at 1 uM after 8 mins. It is filed as ADME, cell-based, Hepatocyte. Conditions: read-out: Stability. In outline: as §1
Series [7] relates to A549. The series can be described thus: Cellular uptake in human A549 cells at 0.2 MBq up to 60 mins by gamma counting in presence of L-3-FCBT. In kind it is ADME, cell-based. Conditions: a549, 1 h.
Series [8] relates to A549. The series can be described thus: Cellular uptake in human A549 cells at 0.2 MBq by gamma counting. The following applies: TDE = time-dependent effect. In kind it is ADME, cell-based. In short, it runs like this:
(§2)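 Sub-confluent cells seeded 1–2 days earlier (A549 and DU145 in DMEM + 10% FBS; NCI-H460 in DMEM/F-12 + 10% FBS). Washed with PBS, then incubated with 0.2 MBq radiotracer per well in PBS + 0.1% BSA (8% EtOH) at 37 °C, 5% CO2, for 10, 20, 30 and 60 min. Washed, lysed in 1 M NaOH and gamma-counted. Expressed as % applied dose per 10^5 cells, decay-corrected, in triplicate.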

In series [9] the test system is NCI-H460. The series can be described thus: Cellular uptake in human NCI-H460 cells at 0.2 MBq by gamma counting. It is filed as ADME, cell-based. Conditions: TDE = time-dependent effect. In outline:
as §2

Series [10] in a line: (§3) Stability of the compound in rat plasma at 22 MBq/mL up to 120 mins. It is filed as ADME, cell-free. Conditions: read-out: Stability. In short, it runs like this: (§4)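 Radiotracer at 22 MBq/mL incubated in human or rat plasma at 37 °C; sampled at 0, 30, 60, 90 and 120 min. Proteins precipitated with MeOH and centrifuged. Supernatant analysed by radio-HPLC and by radio-TLC (BuOH/AcOH/H2O 12:3:5). Intact tracer expressed as % of the 0 min sample.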

Series [11] relates to DU-145. The series can be described thus: Cellular uptake in human DU145 cells at 0.2 MBq up to 60 mins by gamma counting in presence of FET. In kind it is ADME, cell-based. Conditions: du-145, 1 h.
Series [12] deals with A549. The series can be described thus: Cellular uptake in human A549 cells assessed per 1-'5 cells at 0.2 MBq after 10 mins by gamma counting. In kind it is ADME, cell-based. Conditions: a549, 10 min. In outline: as §2
Series [13] deals with A549. The series is described as follows: Cellular uptake in human A549 cells assessed per 1-'5 cells at 0.2 MBq after 30 mins by gamma counting. Conditions: a549, 0.5 h. In kind it is ADME, cell-based. In outline: as §2
Series [14] deals with DU-145. The series is described as follows: Cellular uptake in human DU145 cells assessed per 1-'5 cells at 0.2 MBq after 60 mins by gamma counting. The following applies: du-145, 1 h. It is filed as ADME, cell-based. In outline: as §2
Series [15] concerns NCI-H460. The series can be described thus: Cellular uptake in human NCI-H460 cells assessed per 1-'5 cells at 0.2 MBq after 10 mins by gamma counting. It is filed as ADME, cell-based. Conditions: nci-h460, 10 min. In outline:
as §2

Series [16] can be described thus: Stability of the compound in human plasma at 22 MBq/mL up to 120 mins. It is filed as ADME, cell-free. The following applies: read-out: Stability. In short, it runs like this: as §4
For series [17], the system named is A549. The series can be described thus: Cellular uptake in human A549 cells at 0.2 MBq up to 60 mins by gamma counting in presence of FET. Conditions: a549, 1 h. It is filed as ADME, cell-based.
The test system of series [18] is NCI-H460. The series can be described thus: Cellular uptake in human NCI-H460 cells at 0.2 MBq up to 60 mins by gamma counting in presence of L-3-FCBT. The following applies: nci-h460, 1 h. In kind it is ADME, cell-based.
Series [19] relates to DU-145. The series can be described thus: Cellular uptake in human DU145 cells at 0.2 MBq by gamma counting. In kind it is ADME, cell-based. The following applies: TDE = time-dependent effect. In outline: as §2
In series [20] the test system is DU-145. The series can be described thus: Cellular uptake in human DU145 cells at 0.2 MBq up to 60 mins by gamma counting in presence of L-3-FCBT. It is filed as ADME, cell-based. Conditions: du-145, 1 h.
Series [21] concerns DU-145. The series can be described thus: Cellular uptake in human DU145 cells assessed per 1-'5 cells at 0.2 MBq after 10 mins by gamma counting. It is filed as ADME, cell-based. The following applies: du-145, 10 min. In short, it runs like this: as §2
Series [22] relates to NCI-H460. The series is described as follows: Cellular uptake in human NCI-H460 cells at 0.2 MBq up to 60 mins by gamma counting in presence of FET. In kind it is ADME, cell-based. Conditions: nci-h460, 1 h.
Series [23] relates to NCI-H460. The series is described as follows: Cellular uptake in human NCI-H460 cells assessed per 1-'5 cells at 0.2 MBq after 60 mins by gamma counting. It is filed as ADME, cell-based. The following applies: nci-h460, 1 h. In short, it runs like this: as §2
Another series deals with Plasma. The series is described as §3. It is filed as ADME, cell-free. The following applies: 2 h. In outline: as §4
Series [24] can be described thus: Stability of the compound in human plasma at 22 MBq/mL after 5 mins. In kind it is ADME, cell-free. Conditions: read-out: Stability.
Series [25] in a line: Lipophilicity, log D of the compound. In kind it is physicochemical. Conditions: octanol/water. In short, it runs like this: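 Shake-flask logD, run manually in two vials. Compound (0.1 mg) in octanol saturated with 10 mM phosphate buffer pH 7.4, sonicated 3 min, shaken 4 min at 20 °C. Phases separated by centrifugation, then quantified by reversed-phase HPLC with UV at 254 nm by peak area.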

As for `N[C@@H](Cc1ccc(O[C@H]2C[C@@H](F)C2)cc1)C(=O)O`, in [1], the remaining at 16 min, 1 µM was 98%. The remaining at 0.5 h, 1 µM in series [2] came out at 97%. In series [3], the remaining at 1 h, 1 µM amounted to 94%. Also, the remaining at 0.75 h, 1 µM in series [4] was determined as 95%. For the same compound, in series [5], the remaining at 2 min, 1 µM was found to be 100%. Also, the remaining at 8 min, 1 µM in series [6] stood at 99%.

As to `N[C@@H](Cc1ccc(O[C@H]2C[C@@H]([18F])C2)cc1)C(=O)O`, the Drug uptake entry is recorded as “Not Active” in the series with A549 [7]; “tde” in the series with A549 [8]; “tde” in the series with NCI-H460 [9]; “Not Active” in the series on DU-145 [11]; 2.8% in the series with A549 [12]; 5.8% with A549 [13]. For the same compound, the Drug uptake in the series with DU-145 [14] was 2.1%; with NCI-H460 [15], 0.7%; in the series on A549 [17] it was “Not Active”; in the series with NCI-H460 [18], “Not Active”; in the series on DU-145 [19], “tde”; with DU-145 [20], “Not Active”. The values for the Drug uptake with DU-145 [21], in the series on NCI-H460 [22] and in the series on NCI-H460 [23] were 0.7%, “Not Active” and 2.1%, respectively. Besides, the remaining at 2 h, 22 MBq/mL in series [10] and in [16] was > 99.9% each time.

Turning to `N[C@@H](Cc1ccc(OCC[18F])cc1)C(=O)O` [FLORETYROSINE F18], the Stability entry with Plasma is recorded as “Stable”. Moreover, the remaining at 5 min, 22 MBq/mL in series [24] was 95%. Besides, in series [16], the remaining at 2 h, 22 MBq/mL came to 87%.

Broadly, the logD is lipophilicity at a set pH, counting ionised and neutral species. As to `N[C@@H](Cc1ccc(OCCF)cc1)C(=O)O` [O-(2-FLUOROETHYL)-L-TYROSINE], the logD in [25] is -1.51.
